Source: ChEMBL document CHEMBL5236549, “Discovery of 2-Sulfinyl-Diazabicyclooctane Derivatives, Potential Oral β-Lactamase Inhibitors for Infections Caused by Serine β-Lactamase-Producing Enterobacterales” (J Med Chem, 2021)

Tests used:
Klebsiella pneumoniae [1] = test: Antibacterial activity against Klebsiella pneumoniae ATCC BAA1705 assessed as reduction in bacterial growth by measuring minimum potentiating concentration incubated for 16 to 20 hrs by CLSI based two-fold serial dilution method; details: time 16-20 hrs
[2] = Total clearance in rat at 1 mg/kg,iv by LC/MS/MS analysis; format: ADME, organism-based; details: in vivo
In short: (§1)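 Intravenous dosing (mouse 10, rat 1, dog 5, monkey 5 mg/kg); plasma quantified by LC/MS/MS after methanol precipitation with external standard; AUC by linear trapezoidal approximation; CLtot = dose/AUC.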

[3] = Total clearance in monkey at 5 mg/kg,iv by LC/MS/MS analysis; format: ADME, organism-based, Macaca mulatta; details: rhesus monkey, in vivo
In short: as §1

[4] = AUC in rat at 1 mg/kg,iv by LC/MS/MS analysis; format: ADME, organism-based; design: dose 1 mg/kg, route iv; details: in vivo
In short: (§2)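 Plasma of the parent acid measured by LC/MS/MS (methanol precipitation, positive ESI, external standard); oral values follow prodrug dosing (rat fed, dog and monkey fasted). AUC from 0 h to last time point by linear trapezoid; F from oral AUC versus iv AUC of the parent. N = 2 (rat, dog), N = 3 (monkey, mouse).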

Klebsiella pneumoniae [5] = test: Antibacterial activity against Klebsiella pneumoniae ATCC SR201218 assessed as inhibition of bacterial growth incubated for 16 to 20 hrs by CLSI based two-fold serial dilution method
[6] = AUC in dog at 5 mg/kg,iv by LC/MS/MS analysis; format: ADME, organism-based, Canis lupus familiaris; design: dose 5 mg/kg, route iv; details: in vivo
In short: as §2

Escherichia coli = test: Antibacterial activity against Escherichia coli ATCC SR09613 assessed as inhibition of bacterial growth incubated for 16 to 20 hrs by CLSI based two-fold serial dilution method
[7] = Stability of the compound in phosphate buffer at pH 7.0 assessed as parent compound remaining at 40 degreeC measured after 16 hrs; format: physicochemical; details: read-out: Stability
In short: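 Compound held in pH 7.0 phosphate buffer at 40 °C for 16 h; amount remaining reported as %.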

Klebsiella pneumoniae [8] = test: Antibacterial activity against Klebsiella pneumoniae SR201325 assessed as inhibition of bacterial growth incubated for 16 to 20 hrs by CLSI based two-fold serial dilution method
Klebsiella pneumoniae [9] = test: Antibacterial activity against Klebsiella pneumoniae SR200487 assessed as inhibition of bacterial growth incubated for 16 to 24 hrs by CLSI based two-fold serial dilution method; format: functional; details: time 16-24 hrs
In short: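 CLSI broth microdilution in cation-adjusted Mueller Hinton broth, twofold serial dilutions, about 5 × 10⁴ cfu/well from OD625, 35 °C for 16−20 h. MIC is the lowest concentration with no visible growth.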

[10] = Inhibition of bacterial beta-lactamase KPC-2 using nitrocefin as substrate incubated for 20 mins; design: species or system Bacteria
In short: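 Nitrocefin hydrolysis read by absorbance. Enzyme titrated to give about 0.2 absorbance change over the no-enzyme control. Enzyme added to nitrocefin (final 50 μg/mL) plus inhibitor, no preincubation, read after 20 min at 35 °C. IC50 is 50% reduction of hydrolysis. N = 1.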

[11] = Half life in mouse at 10 mg/kg,iv by LC/MS/MS analysis; format: ADME, organism-based; details: in vivo
In short: (§3)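 After iv dosing, T1/2 taken as ln 2/kel, with kel from the slope of the log concentration–time profile. Plasma levels measured by LC/MS/MS with an external standard.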

[12] = Half life in rat at 1 mg/kg,iv by LC/MS/MS analysis; format: ADME, organism-based; details: in vivo
In short: as §3

Klebsiella pneumoniae [13] = test: Antibacterial activity against Klebsiella pneumoniae ATCC BAA1705 assessed as inhibition of bacterial growth incubated for 16 to 20 hrs by CLSI based two-fold serial dilution method
Klebsiella pneumoniae [14] = test: Antibacterial activity against Klebsiella pneumoniae SR200487 assessed as reduction in bacterial growth by measuring minimum […] concentration incubated for 16 to 20 hrs by CLSI based two-fold serial dilution method; details: time 16-20 hrs
Enterobacter cloacae = test: Antibacterial activity against Enterobacter cloacae SR100108 assessed as inhibition of bacterial growth incubated for 16 to 20 hrs by CLSI based two-fold serial dilution method

**Q.** Which results are given for `C[S@@+]([O-])[C@@H]1CC[C@@H]2CN1C(=O)N2O[C@H](F)C(=O)[O-].[Na+]`?
**A.** MPC (Klebsiella pneumoniae [1]): 0.063 µg/mL; clearance [2]: 27 mL/min/kg; clearance [3]: 6.15 mL/min/kg; AUC [4]: 620 ng·h/mL; MIC (Klebsiella pneumoniae [5]): > 32 µg/mL; AUC [6]: 19400 ng·h/mL; MIC (Escherichia coli): 32 µg/mL; remaining at 16 h [7]: 95%; MIC (Klebsiella pneumoniae [8]): > 32 µg/mL; MIC (Klebsiella pneumoniae [9]): > 32 µg/mL; IC50 [10]: 14 nM; half-life [11]: 24 min; half-life [12]: 12 min; MIC (Klebsiella pneumoniae [13]): 32 µg/mL; MPC (Klebsiella pneumoniae [14]): 0.5 µg/mL; MIC (Enterobacter cloacae): > 32 µg/mL
